Values after ≈ are worked out from the molar mass of the structure shown.

We go through one compound from ChEMBL document CHEMBL3124867, “Hepatitis C replication inhibitors that target the viral NS4B protein” (J Med Chem, 2014).

Data set [1] can be described thus: Displacement of [3H]-3-(1-(3-chloro-6-isopropyl-8-(trifluoromethyl)imidazo[1,2-a]pyridine-2-carbonyl)piperidin-4-yl)oxazolidin-2-one from HCV genotype 1b C-terminal His-tagged NS4B (1 to 261 aa) expressed in baculovirus infected SF9 cells after overnight incubation. Further details: species or system Hepatitis C virus subtype 1b.
For the next data set, the species on record is Rattus norvegicus. Description: Cardiovascular toxicity in rat after 7 days. It is filed as organism-based. The conditions noted are these: in vivo, 168 h.
Data set [2] in a line: Plasma protein binding in human at 5 uM after 4 hrs by rapid equilibrium dialysis method. It is filed as ADME, cell-free. As to conditions: read-out: PPB (converted).
Data set [3] in a line: Plasma protein binding in CD rat at 5 uM after 4 hrs by rapid equilibrium dialysis method. As to conditions: read-out: PPB (converted). The format is ADME, cell-free.
For data set [4], the system named is Hepatitis C virus. In words: Antiviral activity against Hepatitis C virus genotype 1a infected in human HuH7 cells after 48 hrs by luciferase reporter gene assay. The format is functional, organism-based, Hepacivirus hominis. As to conditions: subtype 1a, Huh-7, 48 h.
Data set [5] relates to Hepatitis C virus. In words: Antiviral activity against Hepatitis C virus genotype 1b infected in human HuH7 cells after 48 hrs by luciferase reporter gene assay. As to conditions: Huh-7, 48 h. It is filed as functional, organism-based, Hepacivirus hominis.
Data set [6] can be described thus: Plasma protein binding in beagle dog at 5 uM after 4 hrs by rapid equilibrium dialysis method. The format is ADME, cell-free, Canis lupus familiaris. As to conditions: read-out: PPB (converted).
The nature of data set [7]: AUC (0 to 24 hrs) in CD rat at 300 mg/kg, po by LC/MS/MS analysis. The format is ADME, organism-based. Further details: time < 24 hr, dose 300 mg/kg, route oral. The conditions noted are these: plasma. In short, it runs like this: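 CD rats were given a single oral dose of 300 mg/kg of parent suspension or of prodrug. Plasma was assayed for the parent drug and for uncleaved prodrug.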

In data set [8] the test system is Hepatitis C virus. Description: Antiviral activity against Hepatitis C virus genotype 1a. It is filed as functional, Hepacivirus hominis. The conditions noted are these: subtype 1a.
Data set [9] in a line: Lipophilicity, log D of the compound by chromatographic analysis. It is filed as physicochemical. In short, it runs like this:
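Lipophilicity was measured chromatographically and reported as ChromLogD; ≥6 replicates.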

The next data set deals with Huh-7. Description: Cytotoxicity against human HuH7 cells at 50 uM after 2 days by Cell Titer Glo assay. It is filed as cell-based. The conditions noted are these: huh-7, 48 h. In short, it runs like this: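 Huh7 cells were exposed to compound at 50 μM for 2 days and scored for cellular toxicity.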
Data set [10] can be described thus: Aqueous solubility in fasted state simulated intestinal fluid at pH 6.5 by LC/UV analysis. It is filed as physicochemical.
Data set [11] concerns Hepatitis C virus. In words: Antiviral activity against Hepatitis C virus genotype 1b expressing NS4B V105M mutant infected in human HuH7 cells after 48 hrs by luciferase reporter gene assay. The format is functional, organism-based, Hepacivirus hominis. The conditions noted are these: Huh-7, 48 h.
Data set [12] in a line: Plasma protein binding in cynomolgus monkey at 5 uM after 4 hrs by rapid equilibrium dialysis method. It is filed as ADME, cell-free, Macaca fascicularis. The conditions noted are these: read-out: PPB (converted).

With `O=C(c1nc2c(C(F)(F)F)cc(C3CC3)cn2c1Cl)N1CCN([C@H]2CC[C@H](O)CC2)C(=O)C1`, in data set [1], the IC50 turned out to be 53 nM. The Activity entry in the data set filed under Rattus norvegicus is recorded as “Toxic”; with Huh-7, “Non-toxic”. Also, the fraction unbound at 4 h, 5 µM in data set [2] was 0.17; in data set [3], 0.2; in data set [6], 0.34; in data set [12], 0.23. Also, the EC50 in the data set on Hepatitis C virus [4] worked out at 1 nM; in the data set with Hepatitis C virus [5], 7 nM; in the data set with Hepatitis C virus [11], 730 nM. This compound came in with an AUC(0-t) at 24 h in data set [7] of 11300 ng·h/mL. For the same compound, the 90% effect level in the data set with Hepatitis C virus [8] (EC90) was put at 29 nM. Also, the chromatographic logD in [9] is 3.5. This compound also came in with a solubility in data set [10] of 11 µg/mL (≈ 22.7 µM).
